What was measured:
Carbonic anhydrase 9 = Carbonic anhydrase 9 (Homo sapiens, UniProt Q16790); test: Inhibition of carbonic anhydrase 9 (unknown origin) preincubated for 15 mins by stopped flow CO2 hydration assay
Carbonic anhydrase 12 = Carbonic anhydrase 12 (Homo sapiens, UniProt O43570)
Homo sapiens = organism: Homo sapiens; test: Selectivity ratio of Ki for carbonic anhydrase 2 (unknown origin) to Ki for carbonic anhydrase 9 (unknown origin)
HT-29 [1] = test: Cytotoxicity against human HT-29 cells assessed as reduction in cell viability after 48 hrs under normoxic conditions by MTT assay; format: functional, cell-based; details: for IC50: HT-29, 48 h
Summary of the method: (§1)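 Cells cultured in high-glucose DMEM with 20% FBS at 37 °C and 5% CO2, seeded at 1x10^4/well, then dosed 24 h later (0–200 μM) for 48 h. Hypoxia: 1% O2, 5% CO2, balance N2 in a hypoxic workstation; normoxia: 20% O2 in air, 5% CO2. MTT (1 mg/ml) for 30 min at 37 °C, formazan dissolved in DMSO, A550. Untreated control set to 100%; quadruplicates, ≥3 cell batches, mean ± S.E.M.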

MDA-MB-231 [2] = test: Cytotoxicity against human MDA-MB-231 cells assessed as reduction in cell viability after 48 hrs under normoxic conditions by MTT assay; format: functional, cell-based; details: for IC50: MDA-MB-231, 48 h; summary of the method: as §1
PC-3 [3] = test: Cytotoxicity against human PC3 cells assessed as reduction in cell viability after 48 hrs under normoxic conditions by MTT assay; format: functional, cell-based; details: for IC50: PC-3, 48 h; summary of the method: as §1
HT-29 [4] = test: Cytotoxicity against human HT-29 cells assessed as reduction in cell viability after 48 hrs under hypoxic conditions by MTT assay; format: functional, cell-based; details: for IC50: HT-29, 48 h; summary of the method: as §1
MDA-MB-231 [5] = test: Cytotoxicity against human MDA-MB-231 cells assessed as reduction in cell viability after 48 hrs under hypoxic conditions by MTT assay; format: functional, cell-based; details: for IC50: MDA-MB-231, 48 h; summary of the method: as §1
PC-3 [6] = test: Cytotoxicity against human PC3 cells assessed as reduction in cell viability after 48 hrs under hypoxic conditions by MTT assay; format: functional, cell-based; details: for IC50: PC-3, 48 h; summary of the method: as §1
MDA-MB-231 [7] = test: Cytotoxicity against human MDA-MB-231 cells assessed as cell viability at 200 uM after 48 hrs under hypoxic conditions by MTT assay (reference value: 100%); format: functional; details: MDA-MB-231, 48 h, read-out: Activity; summary of the method: as §1
MDA-MB-231 [8] = test: Cytotoxicity against human MDA-MB-231 cells assessed as cell viability at 30 uM after 48 hrs under normoxic conditions by MTT assay (reference value: 100%); format: functional; details: MDA-MB-231, 48 h, read-out: Activity; summary of the method: as §1
MDA-MB-231 [9] = test: Cytotoxicity against human MDA-MB-231 cells assessed as cell viability at 100 uM after 48 hrs under normoxic conditions by MTT assay (reference value: 100%); format: functional; details: MDA-MB-231, 48 h, read-out: Activity; summary of the method: as §1
MDA-MB-231 [10] = test: Cytotoxicity against human MDA-MB-231 cells assessed as cell viability at 200 uM after 48 hrs under normoxic conditions by MTT assay (reference value: 100%); format: functional; details: MDA-MB-231, 48 h, read-out: Activity; summary of the method: as §1
MDA-MB-231 [11] = test: Cytotoxicity against human MDA-MB-231 cells assessed as cell viability at 100 uM after 48 hrs under hypoxic conditions by MTT assay (reference value: 100%); format: functional; details: MDA-MB-231, 48 h, read-out: Activity; summary of the method: as §1
MDA-MB-231 [12] = test: Cytotoxicity against human MDA-MB-231 cells assessed as cell viability at 30 uM after 48 hrs under hypoxic conditions by MTT assay (reference value: 100%); format: functional; details: MDA-MB-231, 48 h, read-out: Activity; summary of the method: as §1
PC-3 [13] = test: Cytotoxicity against human PC3 cells assessed as cell viability at 30 uM after 48 hrs under normoxic conditions by MTT assay (reference value: 100%); format: functional; details: PC-3, 48 h, read-out: Activity; summary of the method: as §1
PC-3 [14] = test: Cytotoxicity against human PC3 cells assessed as cell viability at 100 uM after 48 hrs under normoxic conditions by MTT assay (reference value: 100%); format: functional; details: PC-3, 48 h, read-out: Activity; summary of the method: as §1
PC-3 [15] = test: Cytotoxicity against human PC3 cells assessed as cell viability at 200 uM after 48 hrs under normoxic conditions by MTT assay (reference value: 100%); format: functional; details: PC-3, 48 h, read-out: Activity; summary of the method: as §1
PC-3 [16] = test: Cytotoxicity against human PC3 cells assessed as cell viability at 30 uM after 48 hrs under hypoxic conditions by MTT assay (reference value: 100%); format: functional; details: PC-3, 48 h, read-out: Activity; summary of the method: as §1
PC-3 [17] = test: Cytotoxicity against human PC3 cells assessed as cell viability at 100 uM after 48 hrs under hypoxic conditions by MTT assay (reference value: 100%); format: functional; details: PC-3, 48 h, read-out: Activity; summary of the method: as §1
PC-3 [18] = test: Cytotoxicity against human PC3 cells assessed as cell viability at 200 uM after 48 hrs under hypoxic conditions by MTT assay (reference value: 100%); format: functional; details: PC-3, 48 h, read-out: Activity; summary of the method: as §1
HT-29 [19] = test: Cytotoxicity against human HT-29 cells assessed as cell viability at 30 uM after 48 hrs under normoxic conditions by MTT assay (reference value: 100%); format: functional; details: Homo sapiens, HT-29, 48 h; read-out: Activity; summary of the method: as §1
HT-29 [20] = test: Cytotoxicity against human HT-29 cells assessed as cell viability at 100 uM after 48 hrs under normoxic conditions by MTT assay (reference value: 100%); format: functional; details: Homo sapiens, HT-29, 48 h; read-out: Activity; summary of the method: as §1
HT-29 [21] = test: Cytotoxicity against human HT-29 cells assessed as cell viability at 200 uM after 48 hrs under normoxic conditions by MTT assay (reference value: 100%); format: functional; details: Homo sapiens, HT-29, 48 h; read-out: Activity; summary of the method: as §1
HT-29 [22] = test: Cytotoxicity against human HT-29 cells assessed as cell viability at 30 uM after 48 hrs under hypoxic conditions by MTT assay (reference value: 100%); format: functional; details: Homo sapiens, HT-29, 48 h; read-out: Activity; summary of the method: as §1
HT-29 [23] = test: Cytotoxicity against human HT-29 cells assessed as cell viability at 100 uM after 48 hrs under hypoxic conditions by MTT assay (reference value: 100%); format: functional; details: Homo sapiens, HT-29, 48 h; read-out: Activity; summary of the method: as §1
HT-29 [24] = test: Cytotoxicity against human HT-29 cells assessed as cell viability at 200 uM after 48 hrs under hypoxic conditions by MTT assay (reference value: 100%); format: functional; details: Homo sapiens, HT-29, 48 h; read-out: Activity; summary of the method: as §1
Carbonic anhydrase 1 = Carbonic anhydrase 1 (Homo sapiens, UniProt P00915); test: Inhibition of recombinant human cytosolic carbonic anhydrase 1 preincubated for 15 mins by stopped flow CO2 hydration assay
Sequence of Carbonic anhydrase 1 (P00915 whole entry): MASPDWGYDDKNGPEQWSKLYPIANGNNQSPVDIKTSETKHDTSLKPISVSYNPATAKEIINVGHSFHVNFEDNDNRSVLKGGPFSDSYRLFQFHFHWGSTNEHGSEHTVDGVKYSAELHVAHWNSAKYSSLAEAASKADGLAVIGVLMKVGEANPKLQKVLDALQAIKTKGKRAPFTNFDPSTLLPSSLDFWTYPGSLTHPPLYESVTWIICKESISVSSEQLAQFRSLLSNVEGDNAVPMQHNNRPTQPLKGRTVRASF

Sequence of Carbonic anhydrase 12 (O43570 whole entry): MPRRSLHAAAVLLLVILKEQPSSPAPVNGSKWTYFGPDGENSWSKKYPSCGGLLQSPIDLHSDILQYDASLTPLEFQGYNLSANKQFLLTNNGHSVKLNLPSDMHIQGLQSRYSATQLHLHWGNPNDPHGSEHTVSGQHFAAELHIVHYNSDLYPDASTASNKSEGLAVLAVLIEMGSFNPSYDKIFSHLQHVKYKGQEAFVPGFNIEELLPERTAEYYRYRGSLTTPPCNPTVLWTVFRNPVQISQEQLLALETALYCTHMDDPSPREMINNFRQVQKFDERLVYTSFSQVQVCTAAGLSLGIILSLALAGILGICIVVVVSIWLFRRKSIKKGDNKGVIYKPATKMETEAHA

Compound | Ki (Carbonic anhydrase 9) | Ki (Carbonic anhydrase 12) | Ratio Ki (Homo sapiens) | Activity (HT-29 [1]) | IC50 (HT-29 [1]) | Activity (MDA-MB-231 [2]) | IC50 (MDA-MB-231 [2]) | Activity (PC-3 [3]) | IC50 (PC-3 [3]) | Activity (HT-29 [4]) | IC50 (HT-29 [4]) | Activity (MDA-MB-231 [5]) | IC50 (MDA-MB-231 [5]) | Activity (PC-3 [6]) | IC50 (PC-3 [6]) | viability at 200 µM (MDA-MB-231 [7]) | viability at 30 µM (MDA-MB-231 [8]) | viability at 100 µM (MDA-MB-231 [9]) | viability at 200 µM (MDA-MB-231 [10]) | Ki (Carbonic anhydrase 1) | also measured
NS(=O)(=O)c1cc(NC(=O)NCCc2ccccc2)c(O)c([N+](=O)[O-])c1 | 110 nM | 310 nM | 28 | Dose-dependent effect | > 200 µM | Dose-dependent effect | > 200 µM | Dose-dependent effect | > 200 µM | Dose-dependent effect | > 200 µM | Dose-dependent effect | 194 µM | Dose-dependent effect | > 200 µM | 48.2% | 108% | 107% | 85.1% |  | viability at 100 µM (MDA-MB-231 [11]): 79.8%; viability at 30 µM (MDA-MB-231 [12]): 72%; viability at 30 µM (PC-3 [13]): 115%; viability at 100 µM (PC-3 [14]): 68.5%; viability at 200 µM (PC-3 [15]): 63.5%; viability at 30 µM (PC-3 [16]): 85.2%; viability at 100 µM (PC-3 [17]): 62.7%; viability at 200 µM (PC-3 [18]): 61.9%; viability at 30 µM (HT-29 [19]): 97.6%; viability at 100 µM (HT-29 [20]): 85.8%; viability at 200 µM (HT-29 [21]): 80.7%; viability at 30 µM (HT-29 [22]): 76.7%; viability at 100 µM (HT-29 [23]): 57.3%; viability at 200 µM (HT-29 [24]): 53.8%
NS(=O)(=O)c1cc(NC(=O)Nc2ccccc2)c(O)c([N+](=O)[O-])c1 | 940 nM | 830 nM | 3 |  |  |  |  |  |  |  |  |  |  |  |  |  |  |  |  | > 50 µM | 
NS(=O)(=O)c1cc(NC(=O)Nc2ccc3c(c2)OCO3)c(O)c([N+](=O)[O-])c1 | 150 nM | 250 nM | 30 | Dose-dependent effect | > 200 µM | Dose-dependent effect | > 200 µM | Dose-dependent effect | > 200 µM | Dose-dependent effect | 79.5 µM | Dose-dependent effect | > 200 µM | Dose-dependent effect | > 200 µM | 67.5% | 105% | 95% | 103% | > 50 µM | viability at 100 µM (MDA-MB-231 [11]): 92.2%; viability at 30 µM (MDA-MB-231 [12]): 105%; viability at 30 µM (PC-3 [13]): 80.1%; viability at 100 µM (PC-3 [14]): 65.9%; viability at 200 µM (PC-3 [15]): 61.6%; viability at 30 µM (PC-3 [16]): 101%; viability at 100 µM (PC-3 [17]): 77.5%; viability at 200 µM (PC-3 [18]): 70.2%; viability at 30 µM (HT-29 [19]): 71.5%; viability at 100 µM (HT-29 [20]): 62.7%; viability at 200 µM (HT-29 [21]): 60.4%; viability at 30 µM (HT-29 [22]): 28.3%; viability at 100 µM (HT-29 [23]): 22.8%; viability at 200 µM (HT-29 [24]): 24.6%
NS(=O)(=O)c1cc(NC(=O)NCc2ccco2)c(O)c([N+](=O)[O-])c1 | 390 nM | 530 nM |  |  |  |  |  |  |  |  |  |  |  |  |  |  |  |  |  | > 50 µM | 

— ChEMBL document CHEMBL4261658, “4-Hydroxy-3-nitro-5-ureido-benzenesulfonamides Selectively Target the Tumor-Associated Carbonic Anhydrase Isoforms IX and XII Showing Hypoxia-Enhanced Antiproliferative Profiles” (J Med Chem, 2018)
